Source: ChEMBL document CHEMBL4376814, “Novel cyclin-dependent kinase 9 (CDK9) inhibitor with suppression of cancer stemness activity against non-small-cell lung cancer” (Eur J Med Chem, 2019)

How the values were obtained:
MCF7 = assay: Antiproliferative activity against human MCF7 cells assessed as inhibition of cell viability at 500 nM after 72 hrs by CCK-8 assay relative to control; format: functional; conditions: MCF7, 72 h
Outline: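 Single-concentration viability screen using CCK-8. Cells were seeded at 3000/well and treated for 72 h. A450 read after 1-4 h with reagent. Percent inhibition calculated against untreated control and blank wells as (Ac−As)/(Ac−Ab)×100%.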

HCC827 = assay: Antiproliferative activity against human HCC827 cells assessed as inhibition of cell viability after 72 hrs by CCK-8 assay; format: functional, cell-based; conditions: HCC827, 72 h
Outline: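 Cells kept at 37 °C, 5% CO2 in DMEM or RPMI-1640 with 10% FBS and 1% penicillin/streptomycin, then seeded at 3000 cells/well (adherent) or 10,000 cells/well (suspension). Exposed to a range of concentrations for 72 h. CCK-8 added for 1-4 h before reading A450. […] Three independent experiments.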

NCI-H1299 = assay: Inhibition of tumorsphere formation in human H1299 cells assessed as reduction in side population ratio by PI/Hoechst 33342 staining based flow cytometry; format: functional, cell-based
[1] = Intrinsic clearance in Sprague-Dawley rat liver microsomes at 2 uM in presence of NADPH measured up to 1 hr by HPLC analysis; format: ADME, Microsome
[2] = target: Activin receptor type-1B (Homo sapiens) (UniProt P36896); assay: Inhibition of recombinant human ALK4 (150 to end residues) at 1 uM using casein as substrate measured after 40 mins in presence of [gamma33P]ATP by scintillation counting method relative to control
[3] = target: Serine/threonine-protein kinase BRSK1 (Homo sapiens) (UniProt Q8TDC3); assay: Inhibition of recombinant human BrSK1 (2 to end residues) at 1 uM using KKKVSRSGLYRSPSMPENLNRPR as substrate measured after 40 mins in presence of [gamma33P]ATP by scintillation counting method relative to control
[4] = target: Tyrosine-protein kinase BTK (Homo sapiens) (UniProt Q06187); assay: Inhibition of full-length recombinant human BTK at 1 uM using KVEKIGEGTYGVVYK as substrate measured after 40 mins in presence of [gamma33P]ATP by scintillation counting method relative to control
Outline: (§1)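 Single-point inhibition at 1 µM was measured in the Eurofins KinaseProfiler panel. Values are the mean of two independent experiments.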

[5] = target: Cyclin-dependent kinase-like 1 (Homo sapiens) (UniProt Q00532); assay: Inhibition of recombinant human CDKL1 (1 to 303 residues) at 1 uM using RRRFRPASPLRGP as substrate measured after 120 mins in presence of [gamma33P]ATP by scintillation counting method relative to control
[6] = test system: Serine/threonine-protein kinase Chk2 (Homo sapiens), O96017 [R145W]; assay: Inhibition of recombinant human CHK2 R145W mutant (5 to end residues) at 1 uM using KKKVSRSGLYRSPSMPENLNRPR as substrate measured after 40 mins in presence of [gamma33P]ATP by scintillation counting method relative to control; outline: as §1
[7] = target: Casein kinase 2 (Homo sapiens) (UniProt P67870+P68400+P19784+Q8NEV1); assay: Inhibition of human CK2 at 1 uM relative to control; format: protein assay
Outline: (§2)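 Percent inhibition of kinase activity at a single compound concentration, measured by the outsourced Eurofins KinaseProfiler panel. Values are the mean of two independent experiments.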

[8] = target: Protein kinase C epsilon type (Homo sapiens) (UniProt Q02156); assay: Inhibition of recombinant human PKCepsilon (2 to end residues) at 1 uM using ERMRPRKRQGSVRRRV as substrate measured after 40 mins in presence of [gamma33P]ATP by scintillation counting method relative to control
[9] = target: Ephrin type-A receptor 8 (Homo sapiens) (UniProt P29322); assay: Inhibition of recombinant human EphA8 (615 to 911 residues) at 1 uM using KTFCGTPEYLAPEVRREPRILSEEEQEMFRDFDYIADWC as substrate measured after 40 mins in presence of [gamma33P]ATP by scintillation counting method relative to control
[10] = target: Mitogen-activated protein kinase 11 (Homo sapiens) (UniProt Q15759); assay: Inhibition of recombinant full-length human SAPK2b at 1 uM using myelin basic protein as substrate measured after 40 mins in presence of [gamma33P]ATP by scintillation counting method relative to control
[11] = target: Tyrosine-protein kinase HCK (Homo sapiens) (UniProt P08631); assay: Inhibition of recombinant human HCK (230 to 497 residues) at 1 uM using Cdc2 peptide as substrate measured after 40 mins in presence of [gamma33P]ATP by scintillation counting method relative to control
[12] = target: Inhibitor of nuclear factor kappa-B kinase subunit alpha (Homo sapiens) (UniProt O15111); assay: Inhibition of human full length recombinant IKKalpha at 1 uM using peptide as substrate incubated for 40 mins in presence of [gamma-33P]ATP at Km concentration by radiometric assay relative to control
[13] = test system: TGF-beta receptor type-1 (Homo sapiens), P36897 [T204D]; assay: Inhibition of human TGFBR1 T204D mutant (200 to end residues) at 1 uM using casein as substrate measured after 40 mins in presence of [gamma33P]ATP by scintillation counting method relative to control; outline: as §2
[14] = target: Testis-specific serine/threonine-protein kinase 4 (Homo sapiens) (UniProt Q6SA08); assay: Inhibition of recombinant full-length human TSSK4 at 1 uM using KKLNRTLSFAEPG as substrate measured after 40 mins in presence of [gamma33P]ATP by scintillation counting method relative to control
[15] = target: Serine/threonine-protein kinase ULK1 (Homo sapiens) (UniProt O75385); assay: Inhibition of human ULK1 (1 to 314 residues) at 1 uM using casein as substrate measured after 40 mins in presence of [gamma33P]ATP by scintillation counting method relative to control
[16] = target: Leucine-rich repeat serine/threonine-protein kinase 2 (Homo sapiens) (UniProt Q5S007); assay: Inhibition of recombinant human LRRK2 (970 to end residues) at 1 uM using RLGRDKYKTLRQIRQ as substrate measured after 40 mins in presence of [gamma33P]ATP by scintillation counting method relative to control
[17] = target: Serine/threonine-protein kinase WNK1 (Homo sapiens) (UniProt Q9H4A3); assay: Inhibition of recombinant human WNK1 (1 to 491 residues) at 1 uM using MBP as substrate measured after 120 mins in presence of [gamma33P]ATP by scintillation counting method relative to control
[18] = target: DNA-dependent protein kinase catalytic subunit (Homo sapiens) (UniProt P78527); assay: Inhibition of recombinant full-length human DNA-PK at 1 uM using GST-cMyc-p53 as substrate measured after 40 mins by fluorescence assay relative to control
[19] = test system: PI3-kinase p110-alpha/p85-alpha (Homo sapiens), P27986+P42336 [E545K]; assay: Inhibition of recombinant full-length human PI3K p110alpha/p85alpha E545K mutant at 1 uM using phosphatidylinositol-4, 5-bisphosphate as substrate measured after 40 mins by HTRF assay relative to control; format: protein-complex assay

Serine/threonine-protein kinase Chk2 (Homo sapiens), O96017 [R145W], sequence (O96017 whole entry R145W): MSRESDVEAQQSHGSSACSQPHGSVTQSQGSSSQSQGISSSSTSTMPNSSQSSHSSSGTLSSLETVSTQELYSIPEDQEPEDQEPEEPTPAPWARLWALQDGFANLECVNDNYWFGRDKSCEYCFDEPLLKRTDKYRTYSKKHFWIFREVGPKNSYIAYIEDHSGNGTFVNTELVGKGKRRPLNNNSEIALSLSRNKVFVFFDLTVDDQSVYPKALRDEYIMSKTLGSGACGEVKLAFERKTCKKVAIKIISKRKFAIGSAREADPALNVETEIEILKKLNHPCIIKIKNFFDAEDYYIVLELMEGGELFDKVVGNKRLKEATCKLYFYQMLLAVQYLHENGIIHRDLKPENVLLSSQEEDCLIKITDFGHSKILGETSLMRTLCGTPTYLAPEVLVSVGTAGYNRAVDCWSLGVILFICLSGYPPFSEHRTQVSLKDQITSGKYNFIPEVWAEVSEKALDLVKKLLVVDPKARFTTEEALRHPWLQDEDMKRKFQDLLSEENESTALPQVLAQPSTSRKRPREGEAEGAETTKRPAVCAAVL
Testis-specific serine/threonine-protein kinase 4 (Homo sapiens), sequence (Q6SA08 whole entry, the tested form may be a part): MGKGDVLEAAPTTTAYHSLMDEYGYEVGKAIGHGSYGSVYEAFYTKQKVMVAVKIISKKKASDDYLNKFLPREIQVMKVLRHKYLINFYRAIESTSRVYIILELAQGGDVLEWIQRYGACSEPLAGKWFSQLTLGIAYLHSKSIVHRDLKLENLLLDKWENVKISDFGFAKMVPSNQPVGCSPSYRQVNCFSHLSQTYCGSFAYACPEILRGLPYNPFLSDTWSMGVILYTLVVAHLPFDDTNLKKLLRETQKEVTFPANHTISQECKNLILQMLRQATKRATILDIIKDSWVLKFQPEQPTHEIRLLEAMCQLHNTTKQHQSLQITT
Tyrosine-protein kinase HCK (Homo sapiens), sequence (P08631 2-526 limits assumed): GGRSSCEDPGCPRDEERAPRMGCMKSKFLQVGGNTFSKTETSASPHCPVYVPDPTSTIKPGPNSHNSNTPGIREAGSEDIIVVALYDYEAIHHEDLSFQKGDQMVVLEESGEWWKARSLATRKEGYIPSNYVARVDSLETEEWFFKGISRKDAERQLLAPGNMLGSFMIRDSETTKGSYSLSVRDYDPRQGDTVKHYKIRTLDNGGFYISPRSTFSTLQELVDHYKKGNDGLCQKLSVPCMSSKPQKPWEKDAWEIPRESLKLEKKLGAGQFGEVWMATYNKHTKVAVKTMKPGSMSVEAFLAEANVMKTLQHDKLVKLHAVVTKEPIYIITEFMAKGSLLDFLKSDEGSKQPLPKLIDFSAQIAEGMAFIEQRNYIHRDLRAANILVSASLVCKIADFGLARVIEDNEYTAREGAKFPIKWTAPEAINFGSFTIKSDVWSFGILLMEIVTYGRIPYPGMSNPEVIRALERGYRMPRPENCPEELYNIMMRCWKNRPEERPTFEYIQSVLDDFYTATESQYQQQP
Inhibitor of nuclear factor kappa-B kinase subunit alpha (Homo sapiens), sequence (O15111 whole entry): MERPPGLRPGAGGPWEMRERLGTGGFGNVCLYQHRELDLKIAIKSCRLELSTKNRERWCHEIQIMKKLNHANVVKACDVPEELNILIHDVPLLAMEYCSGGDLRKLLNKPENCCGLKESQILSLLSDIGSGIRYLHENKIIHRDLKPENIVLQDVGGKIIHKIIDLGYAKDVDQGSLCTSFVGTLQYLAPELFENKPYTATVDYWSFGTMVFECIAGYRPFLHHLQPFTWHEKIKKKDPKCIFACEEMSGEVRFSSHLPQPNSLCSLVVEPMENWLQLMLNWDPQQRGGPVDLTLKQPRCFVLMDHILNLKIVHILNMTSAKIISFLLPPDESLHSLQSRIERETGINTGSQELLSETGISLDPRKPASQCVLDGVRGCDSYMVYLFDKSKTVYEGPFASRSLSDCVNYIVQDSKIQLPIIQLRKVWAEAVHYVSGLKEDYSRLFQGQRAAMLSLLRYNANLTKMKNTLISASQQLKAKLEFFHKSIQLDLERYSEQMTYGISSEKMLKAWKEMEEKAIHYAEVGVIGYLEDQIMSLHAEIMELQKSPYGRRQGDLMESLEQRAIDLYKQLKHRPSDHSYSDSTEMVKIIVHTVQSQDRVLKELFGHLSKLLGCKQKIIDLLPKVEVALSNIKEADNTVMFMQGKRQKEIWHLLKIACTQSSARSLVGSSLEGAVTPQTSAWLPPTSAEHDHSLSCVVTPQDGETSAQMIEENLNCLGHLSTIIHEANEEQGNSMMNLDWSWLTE
Activin receptor type-1B (Homo sapiens), sequence (P36896 whole entry): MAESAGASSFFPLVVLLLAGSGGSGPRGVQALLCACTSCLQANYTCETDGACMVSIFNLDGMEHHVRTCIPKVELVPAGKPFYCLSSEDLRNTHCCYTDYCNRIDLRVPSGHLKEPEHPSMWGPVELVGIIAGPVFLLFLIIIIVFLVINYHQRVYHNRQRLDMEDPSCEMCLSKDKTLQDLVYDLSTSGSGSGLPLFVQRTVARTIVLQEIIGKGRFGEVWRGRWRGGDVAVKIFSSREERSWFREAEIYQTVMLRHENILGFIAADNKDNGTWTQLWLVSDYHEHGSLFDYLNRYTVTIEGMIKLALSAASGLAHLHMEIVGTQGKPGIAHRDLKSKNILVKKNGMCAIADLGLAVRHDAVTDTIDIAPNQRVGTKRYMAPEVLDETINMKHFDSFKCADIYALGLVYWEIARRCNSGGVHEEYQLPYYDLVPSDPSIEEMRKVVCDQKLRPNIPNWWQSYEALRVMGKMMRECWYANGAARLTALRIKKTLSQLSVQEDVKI
Mitogen-activated protein kinase 11 (Homo sapiens), sequence (Q15759 whole entry, the tested form may be a part): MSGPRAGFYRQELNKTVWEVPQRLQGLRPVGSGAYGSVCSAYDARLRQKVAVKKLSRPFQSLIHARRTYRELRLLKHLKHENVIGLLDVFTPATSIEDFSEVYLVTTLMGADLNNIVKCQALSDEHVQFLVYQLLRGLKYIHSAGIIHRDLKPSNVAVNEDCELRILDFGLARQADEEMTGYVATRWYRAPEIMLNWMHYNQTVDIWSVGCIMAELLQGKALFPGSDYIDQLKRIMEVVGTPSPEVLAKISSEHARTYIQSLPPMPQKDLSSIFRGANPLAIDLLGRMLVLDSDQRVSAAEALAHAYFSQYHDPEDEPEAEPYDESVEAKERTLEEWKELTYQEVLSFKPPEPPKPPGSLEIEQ
Protein kinase C epsilon type (Homo sapiens), sequence (Q02156 whole entry, the tested form may be a part): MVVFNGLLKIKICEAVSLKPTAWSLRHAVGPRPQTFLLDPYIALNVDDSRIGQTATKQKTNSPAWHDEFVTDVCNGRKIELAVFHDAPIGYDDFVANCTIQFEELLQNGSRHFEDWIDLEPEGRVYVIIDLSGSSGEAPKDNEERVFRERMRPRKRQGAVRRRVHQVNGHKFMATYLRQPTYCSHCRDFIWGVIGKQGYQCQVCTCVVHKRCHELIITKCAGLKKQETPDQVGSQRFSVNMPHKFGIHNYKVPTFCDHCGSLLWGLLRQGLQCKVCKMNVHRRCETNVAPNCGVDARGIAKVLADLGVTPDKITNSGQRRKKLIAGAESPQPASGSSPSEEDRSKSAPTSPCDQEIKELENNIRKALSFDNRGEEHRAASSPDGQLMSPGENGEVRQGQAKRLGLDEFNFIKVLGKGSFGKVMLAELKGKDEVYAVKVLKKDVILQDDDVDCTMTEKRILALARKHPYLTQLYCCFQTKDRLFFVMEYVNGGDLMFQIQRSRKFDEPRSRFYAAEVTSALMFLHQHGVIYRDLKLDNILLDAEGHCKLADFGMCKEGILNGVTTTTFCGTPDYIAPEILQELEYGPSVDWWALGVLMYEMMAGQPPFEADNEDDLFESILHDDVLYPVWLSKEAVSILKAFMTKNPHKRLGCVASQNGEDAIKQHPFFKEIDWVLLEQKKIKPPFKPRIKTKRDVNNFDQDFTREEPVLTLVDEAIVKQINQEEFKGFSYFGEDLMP
Cyclin-dependent kinase-like 1 (Homo sapiens), sequence (Q00532 whole entry, the tested form may be a part): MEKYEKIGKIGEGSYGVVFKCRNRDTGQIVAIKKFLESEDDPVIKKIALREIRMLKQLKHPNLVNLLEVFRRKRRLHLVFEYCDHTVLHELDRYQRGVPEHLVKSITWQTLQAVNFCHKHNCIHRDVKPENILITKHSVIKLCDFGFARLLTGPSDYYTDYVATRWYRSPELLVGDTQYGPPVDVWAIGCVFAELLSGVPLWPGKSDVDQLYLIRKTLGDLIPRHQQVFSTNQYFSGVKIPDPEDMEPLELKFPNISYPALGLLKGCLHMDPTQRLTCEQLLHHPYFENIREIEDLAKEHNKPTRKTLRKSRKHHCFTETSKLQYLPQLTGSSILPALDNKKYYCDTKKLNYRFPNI
TGF-beta receptor type-1 (Homo sapiens), P36897 [T204D], sequence (P36897 whole entry T204D): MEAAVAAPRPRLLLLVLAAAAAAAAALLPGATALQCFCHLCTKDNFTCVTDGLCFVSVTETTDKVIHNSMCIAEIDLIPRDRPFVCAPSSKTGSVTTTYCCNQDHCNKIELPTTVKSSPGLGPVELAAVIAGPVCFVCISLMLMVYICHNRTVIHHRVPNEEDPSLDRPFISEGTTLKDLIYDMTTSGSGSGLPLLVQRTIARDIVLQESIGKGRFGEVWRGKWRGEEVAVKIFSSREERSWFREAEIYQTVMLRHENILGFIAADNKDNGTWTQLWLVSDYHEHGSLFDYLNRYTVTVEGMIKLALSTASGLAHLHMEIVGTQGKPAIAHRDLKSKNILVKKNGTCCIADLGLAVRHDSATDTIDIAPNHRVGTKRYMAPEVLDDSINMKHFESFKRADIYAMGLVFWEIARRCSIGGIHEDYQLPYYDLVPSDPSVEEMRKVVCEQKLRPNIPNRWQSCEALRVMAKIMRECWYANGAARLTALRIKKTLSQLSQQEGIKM

Compound: CN(C)C(=O)c1cc2cnc(Nc3ccc(NC(=O)CCCCCCCN=C=S)cc3)nc2n1C1CCCC1
- inhibition at 0.5 µM (MCF7): 62%
- IC50 (HCC827): 1070 nM
- inhibition (NCI-H1299): Dose-dependent effect
- CLH [1]: 57 µL/min/mg
- inhibition [2]: 3%
- inhibition [3]: 16%
- inhibition [4]: 96%
- inhibition [5]: 17%
- inhibition [6]: 52%
- inhibition [7]: 4%
- inhibition [8]: -3%
- inhibition [9]: 2%
- inhibition [10]: 27%
- inhibition [11]: 9%
- inhibition [12]: -1%
- inhibition [13]: 13%
- inhibition [14]: -7%
- inhibition [15]: -3%
- inhibition [16]: 8%
- inhibition [17]: 6%
- inhibition [18]: 9%
- inhibition [19]: 4%
